Screening results as filed in PubChem.
Compounds with a hit are over-represented: about 5.6% of the library has one in this group of screens.
CHOP inhibitor – inhibitors of CHOP promoter induction, primary screen, cell-based, unfolded protein response, luciferase reporter; CHO-K1 CHOP-promoter luciferase, tunicamycin-induced, 15-18 h; inhibition, % at 10 µM; actives 3.8% (n = 220,000); AID 2732, 2010;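 active = compounds that reduced the stress-induced luciferase reporter signal by more than about 70% of percent inhibition, limit read from the data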;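 note: 0% = tunicamycin plus vehicle and 100% = wells without tunicamycin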
UPR XBP1 act – activators of adaptive XBP1 UPR arm, primary screen, cell-based, CHO-XBP1 luciferase reporter, luminescence, uHTS. IRE1-XBP1 UPR activation; percent of tunicamycin response, DMSO as zero. activation, % at 20 µM. actives 0.33% (n = 330,000);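 active = versus positive control, 20 µM dose yields 30% or more activation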;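 note: 100% = tunicamycin at 10 µg/mL and 0% = DMSO only wells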
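Material: CHO-XBP1 cells stably carrying IRE1-XBP1-driven luciferase reporter | Medium: F12 with 10% serum | Compound dosing: 20 µM single concentration, DMSO 1% | Incubation: Overnight seeding at 37 °C, 6 h compound treatment at 37 °C | Detection: Steady-Glo luminescence read | Read-out basis: % activation of reporter signal versus tunicamycin and DMSO controls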
GRIN3A LBD mod – binders of NR3A ligand-binding domain, primary screen, biophysical, differential scanning fluorimetry, uHTS; Glutamate receptor ionotropic, NMDA 3A (GRIN3A) ligand-binding domain; NR3A LBD differential scanning fluorimetry, Tm shift; 0% = protein alone, 100% = glycine-bound protein; Tm shift relative to glycine control, % at 25 µM; actives 2.5% (n = 340,000);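 active = melting temperature shift of at least 10% of the positive control shift, at one fixed dose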
MPTP inh – mitochondrial permeability transition pore inhibitors, primary screen, biochemical, isolated mouse mitochondria, absorbance. actives 1.4% (n = 360,000). Ca2+ swelling absorbance, 30 min. inhibition, % at 10 µM;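 active = inhibition of 50% or more, scaled per plate between neutral and stimulator controls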;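 note: 0% = DMSO wells given calcium and 100% = 1 mM EGTA wells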
CHOP UPR activ – activators of apoptotic CHOP UPR arm, primary screen, cell-based, CHO-CHOP luciferase reporter, luminescence, uHTS. UPR activation; percent of tunicamycin response over DMSO baseline. activation, % at 10 µM. actives 0.34% (n = 330,000). AID 449763, 2010;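 active = at 10 µM dose, activation of 40% or more, normalized to positive control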;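 note: 100% = tunicamycin at 10 µg/mL and 0% = DMSO alone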
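System: CHO-CHOP luciferase reporter cell line; amount: 500 cells/well; buffer or medium: F12 medium containing 10% fetal bovine serum; incubation: 6 h compound exposure at 37 °C after overnight seeding; measured by: luciferase luminescence after 10 min with Steady-Glo reagent; evaluation: % reporter activation, DMSO baseline versus tunicamycin full activation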
aDG glyco act – activators of alpha-DG glycosylation, primary screen, uHTS, Pro5-aDG cells, AlphaScreen; AID 624168, 2012; alpha-DG glycosylation AlphaScreen (IIH6); 0% Pro5, 100% B10-LARGE cell signal; activation, % at 10 µM; actives 0.22% (n = 360,000);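 active = activation of at least 8% versus controls, or a plate z-score of at least 8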;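 note: Pro5 are CHO cells carrying HIG-tagged alpha-DG that lacks glycosylation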
* marks the source's active call; other numbers are inactive results; / = no result given.

SMILES	CHOP inhibitor	UPR XBP1 act	GRIN3A LBD mod	MPTP inh	CHOP UPR activ	aDG glyco act
C=CCNC(=O)c1ccc(Cn2cc(C(F)(F)F)ccc2=O)cc1	-1	-2	1	0	-2	0
Cc1ccc(S(=O)(=O)CCC(=O)Nc2ccc(F)cc2)cc1	-2	-4	0	1	0	0
CNC[C@@H]1Oc2cc(Br)ccc2S(=O)(=O)N([C@H](C)CO)C[C@@H]1C	/	/	/	0	/	0
CCC1NC(=O)c2cccnc2-n2c1nc1cc(F)ccc1c2=O (stereo not given)	/	/	/	0	/	0
Cc1cccc2sc(N(CCCN(C)C)C(=O)c3ccc(S(=O)(=O)N4CCc5ccccc5C4)cc3)nc12	/	24	-2	2	36	0
Cc1occc1C(=O)Nc1ccc([N+](=O)[O-])cc1Br	/	2	1	0	2	0
Cc1cc(NC(=O)CCCN2C(=O)/C(=C/c3cccs3)SC2=S)no1	76*	6	1	-1	-3	0
COc1ccc(CN(CC(=O)NCc2ccccc2)C(=O)CCC(=O)Nc2ccccn2)cc1	/	-5	-3	0	10	0
O=C(O)c1[nH]c2ccccc2c1C(c1cc(Br)ccc1O)c1c(C(=O)O)[nH]c2ccccc12	/	-5	11*	1	-1	0
O=C(Nc1ccc(F)c(Cl)c1)N1CCCC1	-5	1	2	2	1	1
CCN(Cc1ccccc1)C(=O)Cn1c(=O)n(CC(=O)N2CCCCC2)c(=O)c2sccc21	/	-3	2	-1	0	0
Cc1cc(C)c2nc(SC(C)C(=O)NCC(=O)Nc3ccc(F)c(F)c3F)cc(C)c2c1 (stereo not given)	92*	2	0	2	5	0
CCC(CC)C(=O)Oc1c(Sc2ccccc2[N+](=O)[O-])c(C)nn1C(C)(C)C	41	0	0	1	1	0
COc1ccc(NC(=S)N2CCC3CC2c2cc(-c4ccc5c(c4)OCO5)ccc23)c(OC)c1 (stereo not given)	/	/	/	2	/	0
CCc1cc2cc(C)c(C)cc2nc1SCC(=O)Nc1cc(C)on1	89*	1	0	-1	1	0
COc1cc(NC(=O)Cn2c(=O)n(-c3cccc(C)c3)c(=O)c3c(C)c(C)sc32)cc(OC)c1	92*	8	-77	-11	0	0
CCCCC(=O)OCC(=O)N1N=C(c2c[nH]c3ccccc23)C(O)C1c1ccc(OC)cc1 (stereo not given)	/	7	30*	4	2	0
O=C(COC(=O)CCS(=O)(=O)c1ccccc1)Nc1cc(S(=O)(=O)N2CCCCC2)ccc1Cl	/	-2	0	0	-1	0
Cc1c(C)n2c(SCC(=O)N3CCOCC3)nnc2[nH]c1=O	/	-4	0	0	-1	0
CCCNC(=O)Nc1cc(OC)c(OC)cc1Cc1nccc2cc(OC)c(OC)cc12	/	10	0	0	0	0
CCOc1ccc(CCNC(=O)Cn2ncn3nc(-c4ccc(OC)cc4)cc3c2=O)cc1OCC	/	-4	0	-3	0	0
COc1cc(/C=N/Nc2nc3ccccc3[nH]2)ccc1O	-34	-3	15*	0	1	2
COc1ccc(NC(=O)COC(=O)C2CCN(S(=O)(=O)c3cccs3)CC2)cc1	78*	-3	-1	0	-2	0
Cc1cc(C(=O)NNC(=O)c2sccc2C)c(C)o1	/	-3	1	0	2	0
COc1cc2c(=O)n(Cc3ccccc3)c(=O)n(CC(=O)NCc3ccco3)c2cc1OC	71*	/	-1	-1	/	0
SMILES	CHOP inhibitor	UPR XBP1 act	GRIN3A LBD mod	MPTP inh	CHOP UPR activ	aDG glyco act
Cn1c(=O)[nH]c(=O)c2c1nc(N1CCC(Cc3ccccc3)CC1)n2Cc1ccccc1	88*	-3	-4	-1	0	0
CCC(C(=O)NC(C)(C)C)N(Cc1ccc(F)cc1)C(=O)c1snc(C(N)=O)c1N (stereo not given)	/	0	-1	1	3	0
COC(=O)c1[nH]c2ccccc2c1NC(=O)Oc1ccccc1	-5	2	17*	-2	1	0
CC1CC2=C(NC(=S)NC2c2cccc(F)c2)/C(=C/c2cccc(F)c2)C1 (stereo not given)	86*	/	2	-4	/	1
Cc1ccc(NC(=O)CS(=O)CC(=O)Nc2ccc3c(c2)OCO3)cc1Cl (stereo not given)	27	3	30*	4	-1	0
Cc1ccccc1NC(=O)CCCN1C(=O)C2CC=CCC2C1=O (stereo not given)	/	-6	1	0	3	0
CCCOC(=O)c1ccc(Oc2cn[nH]c2-c2ccc(O)cc2O)cc1	42	-2	34*	44	-1	1
Cn1c(C(C#N)C(=O)c2sc3ccccc3c2Cl)nc2ccccc21 (stereo not given)	5	/	-9	-1	/	0
CC(=O)n1c2c(c3ccccc31)OC(N)=C(C#N)C2c1cccc(Cl)c1Cl (stereo not given)	0	5	13*	5	-3	0
O=C(OCC(=O)N1CCc2ccccc21)[C@@H]1CC(O)CN1S(=O)(=O)c1ccccc1[N+](=O)[O-] (stereo not given in full)	/	-1	-2	7	1	0
CC(C)OC(=O)CC1C(=O)NCCN1C(=S)NC(=O)c1cccs1 (stereo not given)	15	-1	-5	0	2	0
CCCOc1cc(C)nc(-c2ccccc2O)n1	93*	0	2	-2	1	0
CCOc1cc(S(=O)(=O)NCCN2CCOCC2)c(C)cc1C	-8	-2	11*	0	-1	0
CN(C)S(=O)(=O)c1ccc2nnn(O)c2c1	5	-1	-1	4	0	0
CCOC(=O)c1ccc(S(=O)(=O)NCC(c2ccc(N(C)C)cc2)c2c[nH]c3ccccc23)cc1 (stereo not given)	67	-3	16*	6	1	-1
